The results in this text go back to ChEMBL document CHEMBL4513216, “Probing the Open Global Health Chemical Diversity Library for Multistage-Active Starting Points for Next-Generation Antimalarials” (ACS Infect Dis, 2020).

This series in a line: Toxicity liver stage against HepG2, at 10uM. The conditions noted are these: human, HepG2-A16-CD81EGFP cells; read-out: INHIBITION
On the set-up: test concentration 10 uM, cell line HepG2-A16-CD81EGFP. Type of series: cell-based. In a few lines:
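Uninfected HepG2-A16-CD81EGFP cells, 3 × 10^3 per well, 1536-well, plated on prespotted compound at 10 μM final, parasite-free screening media added to match infected plates; puromycin 10 μM positive, DMSO 0.5% negative; run in parallel with 48 h PbLuc assay at 37 °C, 5% CO2; viability by CellTiter-Glo luminescence, normalized to controls.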

Consider `Cc1ccc(CNC(=O)NCC(=O)N2CCCC2)c(N2CCCC2)c1`, for which the cytotoxicity at 10 µM stood at 5.84%.

For `CCCn1nccc1C(=O)N1CCN(C2CCc3ccccc3C2)CC1` (stereo not given), the cytotoxicity at 10 µM was -130%.

`CC(C)C(=O)N1CC2(CCN(CC(C)(C)C)CC2)C1`: the cytotoxicity at 10 µM was -5.28%.

With `NCC1CCC(C(NC(=O)c2ccccc2)c2ccccn2)CC1` (stereo not given), the cytotoxicity at 10 µM turned out to be 0%.

Take `COCC(=O)NC[C@]1(O)CN(Cc2ccc3c(c2)OCCO3)C[C@H]1O`: the cytotoxicity at 10 µM is 1.88%.

Take `Cc1ccc2nc(CN(C)Cc3[nH]nc4c3CCC4)[nH]c2c1C`: the cytotoxicity at 10 µM stood at 2.74%.

For the molecule `CC(C)N(CC(N)=O)Cc1cccc(C(F)(F)F)c1`, the cytotoxicity at 10 µM was 0.292%.

Regarding `CCOCCc1nc(Cc2ccccc2)n[nH]1`, the cytotoxicity at 10 µM was determined as 7.9%.

As for `Cc1ccc(C(=O)NC2CCN(C(=O)NCc3ccccn3)CC2)o1`, the cytotoxicity at 10 µM is -12.2%.

Turning to `COC(=O)[C@H](C)NC(=O)c1nc(C2CC2)n(-c2ccccc2Cl)n1`, the cytotoxicity at 10 µM was -1.76%.

`Cc1cccc(NC(=O)NCC2(N3CCOCC3)CCSC2)c1` (stereo not given): the cytotoxicity at 10 µM stood at 5.02%.

In the case of `Cc1ccc(C(=O)N2CCCC2c2nnc3n2CCCCC3)s1` (stereo not given), the cytotoxicity at 10 µM is -0.208%.

For the molecule `CS(=O)(=O)N1CCN(Cc2csc(-c3ncccn3)n2)CC1`, the cytotoxicity at 10 µM is -4.71%.

In the case of `COc1ccc(NC(=O)c2nc(C)sc2C)cn1`, the cytotoxicity at 10 µM is -2.52%.

`CN1CCC(NC(=O)Nc2cnn(-c3ccccc3Cl)c2)C1=O` (stereo not given): the cytotoxicity at 10 µM is -4.17%.

Turning to `Cc1cccc2cc(C(=O)N3CCC(F)(F)CC3)n(C)c12`, the cytotoxicity at 10 µM worked out at 3.76%.

Consider `Cc1cnc(CN(Cc2ccc(Cl)s2)C2CCN(C)C2)o1` (stereo not given), for which the cytotoxicity at 10 µM was found to be 14.5%.

Turning to `O=C(NCc1cccnc1)N1CCC2(CC(=O)N(c3ccsc3)C2)C1` (stereo not given), the cytotoxicity at 10 µM was -0.125%.

With `COc1ccccc1C(C)(C)NC(=O)NCCC(=O)NC1CCCC1`, the cytotoxicity at 10 µM worked out at 8.42%.

In the case of `O=C(Nc1ccccc1)N1C[C@@H]2C[C@H](C(=O)N3CCOCC3)[C@H](C1)O2`, the cytotoxicity at 10 µM was 7.53%.

Take `Cc1n[nH]c(C)c1Sc1ccccc1NC(=O)N1CCCC(C(N)=O)C1` (stereo not given): the cytotoxicity at 10 µM was -7.59%.

As for `COCCC(=O)N1CC[C@@H](N2CCOCC2)[C@@H]1Cc1ccccc1`, the cytotoxicity at 10 µM is -70.4%.

For `N#Cc1ccc(OC2CCN(CC(=O)NCC3CCCO3)CC2)cc1` (stereo not given), the cytotoxicity at 10 µM was 34.8%.

On to `CC(NCC(=O)N(C)C1CC1)c1ccc(S(C)(=O)=O)c(F)c1` (stereo not given), for which the cytotoxicity at 10 µM was found to be 6.27%.

As to `O=C(O)c1ccc(N2CCC(Oc3ccc(Cl)cc3)CC2)nc1`, the cytotoxicity at 10 µM is -55.6%.

Turning to `Cc1ncccc1CNCC1CCN(CCO)CC1`, the cytotoxicity at 10 µM was -22.5%.

Take `O=C(C1CCOCC1)N1C[C@@H]2CC[C@H]1CN(Cc1ccncc1)C2`: the cytotoxicity at 10 µM is -11%.

Turning to `Cc1nn(C)c(N(C)C)c1CNCC(O)c1ccccc1F` (stereo not given), the cytotoxicity at 10 µM was -7.9%.

Turning to `CN(C)C(=O)N1CC2(CCOCC2)c2cc(NC(=O)CCO)ccc21`, the cytotoxicity at 10 µM is -6.13%.

Consider `COc1c(C)cnc(CN2CCC(N(C)C(=O)C3CC3)CC2)c1C`, for which the cytotoxicity at 10 µM is -2.74%.

Regarding `Cc1cc(C)n(-c2cncc(NCCNC(=O)C3CCCC3)n2)n1`, the cytotoxicity at 10 µM turned out to be 3.51%.

For `CC(=O)N(Cc1noc(C2CC2)n1)C1CCN(Cc2ccncc2)C1` (stereo not given), the cytotoxicity at 10 µM was -13.8%.

For the molecule `CCOC1COC2(CCN(S(=O)(=O)c3cccc(F)c3)CC2)C1` (stereo not given), the cytotoxicity at 10 µM is 5.15%.

`Cc1nc2c(C(=O)O)cccc2n1-c1ccc(C(=O)N2CCCC2)o1`: the cytotoxicity at 10 µM was -2.36%.

With `CCOc1ccc(CN(C)C(C)C(=O)Nc2cc(C)no2)cc1` (stereo not given), the cytotoxicity at 10 µM came to 10.6%.

Take `Cn1cnnc1S(=O)(=O)C1CCN(S(=O)(=O)c2ccc(F)c(Cl)c2)CC1`: the cytotoxicity at 10 µM is -7.2%.

On to `CNC(=O)c1ccc(=O)n(Cc2csc(N(C)C(C)=O)n2)c1`, for which the cytotoxicity at 10 µM is 0.138%.

For the molecule `Cc1cc(C(=O)NCC2CCCO2)c(C)n1-c1cccnc1` (stereo not given), the cytotoxicity at 10 µM came to 4.95%.

For `O=C(c1cnccn1)N1C[C@@H]2C[C@@H](c3nc(C4CC4)cs3)O[C@@H]2C1`, the cytotoxicity at 10 µM was -118%.

As for `O=C(NCCN1CCCCCC1=O)c1ccn(-c2ccc(F)cc2)n1`, the cytotoxicity at 10 µM is -8.62%.

Take `Cn1cc(NC(=O)c2cccc(C(F)(F)F)c2)c(=O)n(C)c1=O`: the cytotoxicity at 10 µM came to 0.49%.

With `CCC(CNC(=O)OC)(OC)c1ccccc1` (stereo not given), the cytotoxicity at 10 µM was 1.37%.

As to `CC(=O)N(Cc1noc(C)n1)C1CCN(Cc2c(C)noc2C)C1` (stereo not given), the cytotoxicity at 10 µM was -9.55%.

Regarding `c1ccc(Cn2cc(CNCC3CNc4ccnn4C3)cn2)cc1` (stereo not given), the cytotoxicity at 10 µM is -11.6%.

For the molecule `CCN(Cc1nc(COC)no1)C(=O)CCn1c(C)cc2ccccc21`, the cytotoxicity at 10 µM is -0.0679%.

For `CN(C(=O)NCc1ccncc1)C1CCCN(c2ccccc2)C1=O` (stereo not given), the cytotoxicity at 10 µM was -8.86%.

As for `Cc1ccc(OCCN2CCC(c3ccnn3CCO)CC2)cc1`, the cytotoxicity at 10 µM is -3.29%.

With `CCc1c(O)n(C(C)CC)c(SCC(=O)c2ccccc2)nc1=O` (stereo not given), the cytotoxicity at 10 µM is -2.11%.

On to `CNS(=O)(=O)c1ccc(CNC(=O)c2cccc(C)n2)cc1`, for which the cytotoxicity at 10 µM worked out at 7.17%.

For `CC1COCCN1Cc1nc(-c2cccs2)no1` (stereo not given), the cytotoxicity at 10 µM was -7.79%.

Regarding `Nc1nccnc1C1CN(C(=O)c2cnccn2)CCO1` (stereo not given), the cytotoxicity at 10 µM was -9.17%.

With `COCCOCCNC(=O)c1cccc(Cn2nc(C)cc2C)c1`, the cytotoxicity at 10 µM turned out to be 17.6%.

Regarding `CC(C)c1ccc(OCCC(=O)N2CCC(CC(N)=O)CC2)cc1`, the cytotoxicity at 10 µM was -14%.

Take `Cc1n[nH]cc1CNC(C(=O)N1CCCCC1)c1ccccc1` (stereo not given): the cytotoxicity at 10 µM amounted to 8.37%.

Turning to `CCOC(=O)COc1ccc(C(C)=O)c(O)c1`, the cytotoxicity at 10 µM was -19.3%.

On to `CCS(=O)(=O)N1CCC2(CC1)c1ncc(-c3cccnc3)n1CCN2C`, for which the cytotoxicity at 10 µM is -103%.

As for `COCCOCC(=O)NC1CCN(c2ccccn2)CC1`, the cytotoxicity at 10 µM is -0.555%.

`CCc1ocnc1C(=O)N1CCCC(n2nc(C)nc2C)C1` (stereo not given): the cytotoxicity at 10 µM was -11.5%.

On to `CC(C)C1SCC(=O)Nc2c1cnn2-c1ccc(F)cc1` (stereo not given), for which the cytotoxicity at 10 µM was determined as 1.23%.

`CCN1C(=O)CCCC12CCCN(C(=O)c1cnccn1)C2` (stereo not given): the cytotoxicity at 10 µM was 2.63%.

With `CCCS(=O)(=O)N1CCN(c2ccc3nnc(CC)n3n2)CC1`, the cytotoxicity at 10 µM was 8.75%.

For the molecule `O=C(NC1CC1)[C@H]1C[C@@H]2CCN(Cc3ccc4c(c3)OCO4)C[C@@H]2O1`, the cytotoxicity at 10 µM came to 0.782%.

As to `CN(C)Cc1cnc(C2CCN(C(=O)c3cccc(F)c3)C2)[nH]1` (stereo not given), the cytotoxicity at 10 µM was determined as 2.54%.

On to `FC(F)(F)COc1ccc(CSCc2ccon2)cn1`, for which the cytotoxicity at 10 µM is -4.52%.

For the molecule `O=C(c1cccnc1)N1C[C@H]2CC[C@@H](C1)N(Cc1ccc(F)cc1Cl)C2`, the cytotoxicity at 10 µM amounted to 1.17%.

`O=C(C1CCOCC1)N1CC[C@@H]2[C@H]1CCC(=O)N2c1ccccc1`: the cytotoxicity at 10 µM amounted to 5.5%.

For the molecule `CC(C)N1CCC[C@H]1C(=O)NCC1CCN(c2cnn(C)c(=O)c2)CC1`, the cytotoxicity at 10 µM was determined as 4.75%.

In the case of `O=C(O)c1nnn(-c2ccccc2F)c1-c1ccncc1`, the cytotoxicity at 10 µM worked out at 10.2%.

`O=C(c1ccoc1)N1CCc2ncnc(NCc3ccccn3)c2CC1`: the cytotoxicity at 10 µM was 0.224%.

As for `Cc1cc(CNC(=O)Nc2cccc(COCCOC(C)C)c2)no1`, the cytotoxicity at 10 µM is 11%.
